Data from ChEMBL document CHEMBL4706538, “Novel pleuromutilin derivatives with substituted 6-methylpyrimidine: Design, synthesis and antibacterial evaluation” (2020).
Converted amounts (≈) assume the structure as drawn.

Key:
[1] = test system: Streptococcus dysgalactiae; assay: Antibacterial activity against Streptococcus dysgalactiae measured after 18 to 24 hrs by microtiter dilution method; type: functional; settings: time 18-24 hrs
How it was run: (§1)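 Compounds were taken up in 25% DMSO at 64 μg/mL and serially diluted two-fold in water (11 dilutions). Log-phase bacteria grown in MHB were diluted to 10^5-10^6 CFU/mL and mixed 1:1 with the dilutions. Plates were incubated at 37 °C for 18-24 h. MIC was the lowest concentration giving no growth by OD492, averaged over three independent experiments.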

Staphylococcus aureus [2] = assay: Antibacterial activity against Staphylococcus aureus ATCC 25923 measured after 18 to 24 hrs by microtiter dilution method; type: functional; settings: time 18-24 hrs; how it was run: as §1
Streptococcus agalactiae = assay: Antibacterial activity against Streptococcus agalactiae measured after 18 to 24 hrs by microtiter dilution method; type: functional; settings: time 18-24 hrs; how it was run: as §1
Escherichia coli = assay: Antibacterial activity against Escherichia coli CICC 10389 measured after 18 to 24 hrs by microtiter dilution method; type: functional; settings: time 18-24 hrs; how it was run: as §1
Staphylococcus aureus [3] = assay: Antibacterial activity against Staphylococcus aureus BNCC 337371 measured after 18 to 24 hrs by microtiter dilution method; type: functional; settings: time 18-24 hrs; how it was run: as §1
Pasteurella multocida = assay: Antibacterial activity against Pasteurella multocida CVCC 1659 measured after 18 to 24 hrs by microtiter dilution method; type: functional; settings: time 18-24 hrs; how it was run: as §1
[4] = test system: Staphylococcus epidermidis; assay: Antibacterial activity against Staphylococcus epidermidis ATCC 51625 measured after 18 to 24 hrs by microtiter dilution method; type: functional; settings: time 18-24 hrs; how it was run: as §1
Enterococcus faecalis = assay: Antibacterial activity against Enterococcus faecalis measured after 18 to 24 hrs by microtiter dilution method; type: functional; settings: time 18-24 hrs; how it was run: as §1
Staphylococcus aureus [5] = assay: Bacteriostatic activity against Staphylococcus aureus BNCC 337371 assessed as reduction in bacterial load at 2 to 4 times MIC incubated for 8 hrs prior to 10 fold dilution followed by replating on MH agar plate and measured after 24 hrs by time-kill assay relative to control; type: functional; settings: time 32 hrs
How it was run: (§2)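 MRSA-337371 was grown in Mueller-Hinton broth at 37 °C for 6 h with shaking, then diluted to about 6×10^5 CFU/mL. It was exposed to 0.5, 1, 2 and 4× MIC. Samples taken at 0, 2, 4, 6, 8, 12 and 24 h were serially diluted 10-fold in 0.9% saline and plated on MH agar at 37 °C for 24 h. Colonies were counted as log10 CFU/mL, in triplicate.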

Staphylococcus aureus [6] = assay: Bacteriostatic activity against Staphylococcus aureus BNCC 337371 assessed as reduction in bacterial load incubated for 2 to 24 hrs prior to 10 fold dilution followed by replating on MH agar plate and measured after 24 hrs by time-kill assay; type: functional, organism-based; settings: time 2-24 hrs; how it was run: as §2

Row | MIC [1] | MIC (Staphylococcus aureus [2]) | MIC (Streptococcus agalactiae) | MIC (Escherichia coli) | MIC (Staphylococcus aureus [3]) | MIC (Pasteurella multocida) | MIC [4] | MIC (Enterococcus faecalis) | Structure (SMILES) | fold change (FC) (Staphylococcus aureus [5]) | Activity (Staphylococcus aureus [6])
1 | 0.42 µM (≈ 0.252 µg/mL) | 0.21 µM (≈ 0.126 µg/mL) | 0.84 µM (≈ 0.504 µg/mL) | > 53.5 µM | 0.84 µM (≈ 0.504 µg/mL) | 53.5 µM (≈ 32.1 µg/mL) | 0.42 µM (≈ 0.252 µg/mL) | 53.5 µM (≈ 32.1 µg/mL) | C=C[C@]1(C)C[C@@H](OC(=O)CSc2nc(C)cc(N3CCC(CO)CC3)n2)[C@@]2(C)[C@H](C)CC[C@]3(CCC(=O)[C@H]32)[C@@H](C)[C@@H]1O | – | –
2 | 0.05 µM (≈ 0.0286 µg/mL) | 0.11 µM (≈ 0.0629 µg/mL) | 0.05 µM (≈ 0.0286 µg/mL) | > 56 µM | 0.11 µM (≈ 0.0629 µg/mL) | 14 µM (≈ 8 µg/mL) | 0.11 µM (≈ 0.0629 µg/mL) | 14 µM (≈ 8 µg/mL) | C=C[C@]1(C)C[C@@H](OC(=O)CSc2nc(C)cc(N3CCOCC3)n2)[C@@]2(C)[C@H](C)CC[C@]3(CCC(=O)[C@H]32)[C@@H](C)[C@@H]1O | >=2 | Dose-dependent effect
3 | 0.12 µM (≈ 0.062 µg/mL) | 0.24 µM (≈ 0.124 µg/mL) | 0.24 µM (≈ 0.124 µg/mL) | > 62 µM | 0.24 µM (≈ 0.124 µg/mL) | 62 µM (≈ 32 µg/mL) | 0.24 µM (≈ 0.124 µg/mL) | 31 µM (≈ 16 µg/mL) | C=C[C@]1(C)C[C@@H](OC(=O)CSc2nc(C)cc(OC)n2)[C@@]2(C)[C@H](C)CC[C@]3(CCC(=O)[C@H]32)[C@@H](C)[C@@H]1O | – | –
4 | 0.06 µM (≈ 0.0311 µg/mL) | 0.24 µM (≈ 0.124 µg/mL) | 0.06 µM (≈ 0.0311 µg/mL) | 30.9 µM (≈ 16 µg/mL) | 0.12 µM (≈ 0.0621 µg/mL) | 0.97 µM (≈ 0.502 µg/mL) | 0.12 µM (≈ 0.0621 µg/mL) | 15.4 µM (≈ 8 µg/mL) | C=C[C@]1(C)C[C@@H](OC(=O)CS[C@@H]2C[C@H]3CC[C@@H](C2)N3C)[C@@]2(C)[C@H](C)CC[C@]3(CCC(=O)[C@H]32)[C@@H](C)[C@@H]1O | – | –
5 | 0.92 µM (≈ 0.501 µg/mL) | 0.46 µM (≈ 0.251 µg/mL) | 0.23 µM (≈ 0.125 µg/mL) | > 58.8 µM | 0.23 µM (≈ 0.125 µg/mL) | > 58.8 µM | 0.46 µM (≈ 0.251 µg/mL) | 58.8 µM (≈ 32 µg/mL) | C=C[C@]1(C)C[C@@H](OC(=O)CSc2nc(C)cc(OC(C)C)n2)[C@@]2(C)[C@H](C)CC[C@]3(CCC(=O)[C@H]32)[C@@H](C)[C@@H]1O | – | –
6 | 0.11 µM (≈ 0.0644 µg/mL) | 0.21 µM (≈ 0.123 µg/mL) | 0.05 µM (≈ 0.0293 µg/mL) | > 54.7 µM | 0.21 µM (≈ 0.123 µg/mL) | 27.3 µM (≈ 16 µg/mL) | 0.21 µM (≈ 0.123 µg/mL) | 27.3 µM (≈ 16 µg/mL) | C=C[C@]1(C)C[C@@H](OC(=O)CSc2nc(C)cc(N3CCC[C@@H](O)C3)n2)[C@@]2(C)[C@H](C)CC[C@]3(CCC(=O)[C@H]32)[C@@H](C)[C@@H]1O | – | –
7 | 0.11 µM (≈ 0.0644 µg/mL) | 0.21 µM (≈ 0.123 µg/mL) | 0.11 µM (≈ 0.0644 µg/mL) | > 54.7 µM | 0.21 µM (≈ 0.123 µg/mL) | 27.3 µM (≈ 16 µg/mL) | 0.21 µM (≈ 0.123 µg/mL) | 13.7 µM (≈ 8.01 µg/mL) | C=C[C@]1(C)C[C@@H](OC(=O)CSc2nc(C)cc(N3CCC(O)CC3)n2)[C@@]2(C)[C@H](C)CC[C@]3(CCC(=O)[C@H]32)[C@@H](C)[C@@H]1O | – | –
8 | 0.12 µM (≈ 0.0637 µg/mL) | 0.12 µM (≈ 0.0637 µg/mL) | 0.24 µM (≈ 0.127 µg/mL) | > 60.4 µM | 0.12 µM (≈ 0.0637 µg/mL) | > 60.4 µM | 0.24 µM (≈ 0.127 µg/mL) | 15.1 µM (≈ 8.01 µg/mL) | C=C[C@]1(C)C[C@@H](OC(=O)CSc2nc(C)cc(OCC)n2)[C@@]2(C)[C@H](C)CC[C@]3(CCC(=O)[C@H]32)[C@@H](C)[C@@H]1O | – | –
9 | 0.23 µM (≈ 0.126 µg/mL) | 0.92 µM (≈ 0.502 µg/mL) | 0.46 µM (≈ 0.251 µg/mL) | > 58.7 µM | 0.92 µM (≈ 0.502 µg/mL) | > 58.7 µM | 0.92 µM (≈ 0.502 µg/mL) | 58.7 µM (≈ 32 µg/mL) | C=C[C@]1(C)C[C@@H](OC(=O)CSc2nc(C)cc(OCCN)n2)[C@@]2(C)[C@H](C)CC[C@]3(CCC(=O)[C@H]32)[C@@H](C)[C@@H]1O | – | –
10 | 0.1 µM (≈ 0.0615 µg/mL) | 0.1 µM (≈ 0.0615 µg/mL) | 0.1 µM (≈ 0.0615 µg/mL) | > 52.1 µM | 0.41 µM (≈ 0.252 µg/mL) | 26 µM (≈ 16 µg/mL) | 0.2 µM (≈ 0.123 µg/mL) | 26 µM (≈ 16 µg/mL) | C=C[C@]1(C)C[C@@H](OC(=O)CSc2nc(C)cc(N3CCN(CCO)CC3)n2)[C@@]2(C)[C@H](C)CC[C@]3(CCC(=O)[C@H]32)[C@@H](C)[C@@H]1O | – | –
